Laboratory results published in ChEMBL document CHEMBL3085645, “Design, synthesis and biological evaluation of phosphorodiamidate prodrugs of antiviral and anticancer nucleosides” (Eur J Med Chem, 2013).

Experiments:
[1] = Cytotoxicity against HEL cells; format: cell-based; details: human
Felid alphaherpesvirus 1 = assay: Antiviral activity against Feline herpesvirus infected in cat CRFK cells assessed as inhibition of virus-induced cytopathicity; format: functional, organism-based; details: Felid alphaherpesvirus 1, CRFK
Human alphaherpesvirus 1 [2] = assay: Antiviral activity against acyclovir-resistant thymidine kinase-deficient Herpes simplex virus 1 KOS infected in HEL cells assessed as inhibition of virus-induced cytopathicity; format: functional, organism-based; details: Human alphaherpesvirus 1, KOS
Human alphaherpesvirus 2 = assay: Antiviral activity against Herpes simplex virus 2 G infected in HEL cells assessed as inhibition of virus-induced cytopathicity; format: functional, organism-based; details: Human alphaherpesvirus 2, strain G
Human alphaherpesvirus 1 [3] = assay: Antiviral activity against Herpes simplex virus 1 KOS infected in HEL cells assessed as inhibition of virus-induced cytopathicity; format: functional, organism-based; details: Human alphaherpesvirus 1, KOS
Hepatitis C virus = assay: Antiviral activity against Hepatitis C virus genotype 1b infected in human HuH7 cells assessed as inhibition of viral replication; format: functional, organism-based, Hepacivirus hominis; details: Huh-7, read-out: EC50
MT4 = assay: Cytotoxicity against human MT4 cells assessed as cell viability by propidium iodide staining-based cell counting analysis
How it was run: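 MT-4 cultures, untreated or treated, were counted on an automated cell counter. Total and dead cells were enumerated by propidium iodide-based assay.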

[4] = test system: Human immunodeficiency virus 1; assay: Antiviral activity against HIV1 infected in human MT4 cells assessed as p24 production after 3 days; details: Human immunodeficiency virus 1, MT4, 72 h
[5] = Prodrug conversion assessed as carboxypeptidase Y (unknown origin)-mediated (S)-2-((((2R,3S,4R,5R)-5-(5-amino-4-carbamoyl-1H-imidazol-1-yl)-3,4-dihydroxytetrahydrofuran-2-yl)methoxy)oxidophosphorylamino)propanoate formation at 4.8 mg measured after 24 hrs by 31P-NMR analysis; format: ADME; details: human
How it was run: (§1)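 Prodrug incubated with carboxypeptidase Y in d6-acetone/Trizma buffer (pH 7.6); conversion followed over time by 31P NMR.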

HeLa [6] = assay: Cytostatic activity against thymidine kinase-deficient human HeLa cells assessed as growth inhibition after 3 days by particle counting analysis; format: functional, cell-based; details: 72 h
How it was run: (§2)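 Tumor cells seeded and exposed to a range of compound concentrations. Cell number counted with a particle counter after 2 days (L1210, L1210/TK) or 3 days (CEM, CEM/TK, HeLa, HeLa TK, Caco-2, Colo-320).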

HeLa [7] = assay: Cytostatic activity against human HeLa cells assessed as growth inhibition after 3 days by particle counting analysis; format: functional, cell-based; details: 72 h; how it was run: as §2
CCRF-CEM = assay: Cytostatic activity against human CEM cells assessed as growth inhibition after 3 days by particle counting analysis; format: functional, cell-based; details: 72 h; how it was run: as §2
L1210 = assay: Cytostatic activity against mouse L1210 cells assessed as growth inhibition after 2 days by particle counting analysis; format: functional, cell-based; details: L1210, 48 h; how it was run: as §2
[8] = Chemical stability in d6 acetone/trizma buffer at 4.8 mg in absence of carboxypeptidase Y; format: physicochemical
How it was run: (§3)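 Prodrug kept in d6-acetone plus Trizma buffer (pH 7.6) without carboxypeptidase Y; integrity followed by 31P NMR.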

[9] = Chemical stability in d6 acetone/trizma buffer at 5 mg in absence of carboxypeptidase Y; format: physicochemical; how it was run: as §3
[10] = Prodrug conversion assessed as carboxypeptidase Y (unknown origin)-mediated (8S)-1-(2-amino-6-oxo-1,6-dihydro-9H-purin-9-yl)-8-methyl-6-oxido-2,5-dioxa-7-aza-6-phosphanonan-9-oate 6-oxide formation at 5 mg measured after 7.5 hrs by 31P-NMR analysis; format: ADME; details: human; how it was run: as §1
[11] = Prodrug conversion assessed as carboxypeptidase Y (unknown origin)-mediated metabolite formation lacking one ester moiety at 5 mg measured every 5 mins for 24 hrs by 31P-NMR analysis; format: ADME; details: human; how it was run: as §1

## C[C@H](NP(=O)(N[C@@H](C)C(=O)OCC(C)(C)C)OCCOCn1cnc2c(=O)[nH]c(N)nc21)C(=O)OCC(C)(C)C
[1]
  MCC: > 100 µM
Felid alphaherpesvirus 1
  EC50: > 100 µM
Human alphaherpesvirus 1 [2]
  EC50: 20 µM
Human alphaherpesvirus 2
  EC50: 40 µM
Human alphaherpesvirus 1 [3]
  EC50: 33 µM
Hepatitis C virus
  EC50: > 100 µM
MT4
  CC50: 82.8 µM
[4]
  EC50: 4.07 µM

## C[C@H](NP(=O)(N[C@@H](C)C(=O)OCC(C)(C)C)OC[C@H]1O[C@@H](n2cnc(C(N)=O)c2N)[C@H](O)[C@@H]1O)C(=O)OCC(C)(C)C
[5]
  Drug metabolism: Not Active
[1]
  MCC: > 100 µM
Felid alphaherpesvirus 1
  EC50: > 100 µM
Human alphaherpesvirus 1 [2]
  EC50: > 100 µM
Human alphaherpesvirus 2
  EC50: > 100 µM
Human alphaherpesvirus 1 [3]
  EC50: > 100 µM
HeLa [6]
  IC50: > 250 µM
HeLa [7]
  IC50: > 250 µM
CCRF-CEM
  IC50: > 250 µM
L1210
  IC50: > 250 µM

## C[C@H](NP(=O)(N[C@@H](C)C(=O)OCc1ccccc1)OCCOCn1cnc2c(=O)[nH]c(N)nc21)C(=O)OCc1ccccc1
[8]
  Stability: Stable
[9]
  Stability: Stable
[10]
  Drug metabolism: Active
[11]
  Drug metabolism: Active
[1]
  MCC: > 100 µM
Felid alphaherpesvirus 1
  EC50: > 100 µM
Human alphaherpesvirus 1 [2]
  EC50: 25 µM
Human alphaherpesvirus 2
  EC50: 16 µM
Human alphaherpesvirus 1 [3]
  EC50: 18 µM
Hepatitis C virus
  EC50: > 100 µM
MT4
  CC50: 34.9 µM
[4]
  EC50: 2.01 µM
